Laboratory results: publication PMC5497587 (Molecular pharmaceutics, 2017)

Key:
[1] = system: human and guinea pig smooth muscle tissue; conditions: cited from earlier work
[2] = cited from earlier work
[3] = system: airway hyperresponsiveness and airway eosinophilia; conditions: cited from earlier work
[4] = system: inflammatory cells in bronchoalveolar lavage fluid; test: Inflammatory cells in BALF of ova s/c BALB/c mice; format: in vivo, mouse
Outline: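 Male BALB/c mice (5–10 wk), ova-sensitised/challenged, 10 per group; dexamethasone 4 mg/kg i.p. daily for 8 days (10% DMSO/40% propylene glycol/50% PBS); test compounds 100 mg/kg b.i.d. by gavage for 5 days. BAL with 1 ml Ca/Mg-free PBS, RBC lysis, Fc block, 30 min 4 °C antibody staining. CD45+ count gives cells/ml; CCR3+/GR1+/CD4+/CD11b+ frequencies × total; mean ± SEM versus vehicle.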

[5] = system: GABAARs expressed on splenocytes; test: Automated patch-clamp electrophysiology for splenocytes; format: cell-based, mouse; conditions: splenocytes from ova s/c mice

C#Cc1ccc2c(c1)C(c1ccccc1F)=N[C@H](C)c1c(C(=O)OCC)ncn1-2 [SH-053-2′F-R-CH3]
smooth muscle relaxation ex vivo [1]: relax human and guinea pig smooth muscle tissue
blood brain barrier crossing [2]: can cross the blood brain barrier

C[C@@H]1C[C@H]2[C@@H]3CCC4=CC(=O)C=C[C@]4(C)[C@@]3(F)[C@@H](O)C[C@]2(C)[C@@]1(O)C(=O)CO [dexamethasone]
AHR in ova s/c mice ([3]; dexamethasone treated ova s/c mice): reduced AHR
CD4+ T cell population in BALF ([4]; 4 mg/kg i.p. for 8 days): significantly reduced
CD11b+ leukocyte population in BALF ([4]; i.p. 4 mg/kg daily for 8 days): as did dexamethasone treatment
eosinophils (CCR3+) in BALF by flow cytometry ([4]; i.p. 4 mg/kg daily for 8 days): almost completely eliminated
reduction of white blood cells in BALF ([4]; i.p. 4 mg/kg daily for 8 days, compared with compounds 1 and 2): more pronounced

C=CCc1ccc(O)c(-c2ccc(O)c(CC=C)c2)c1 [honokiol]
AHR and lung eosinophilia ([3]; acute and chronic administration, ova s/c mouse asthma model): reduced AHR and lung eosinophilia

NCc1cc(=O)[nH]o1 [muscimol]
induced current change relative to current change induced by GABA [5]: around 50%
